An excerpt weighted towards active compounds, which were near 3.1% of everything screened.
OX1R antag-1 – OX1R (human) antagonism; O43613; OX1R-expressing cells, FRET antagonist read-out; inhibition, % at 6.6 µM; 330,000 compounds, 1.8% hits; AID 485270; in the data active = inhibition mostly above about 38%, no sharp cut-off; inactive = mostly below about 40%;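 also: 0% = agonist challenge alone and 100% = reference antagonist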
Target sequence (O43613 whole entry, looked up): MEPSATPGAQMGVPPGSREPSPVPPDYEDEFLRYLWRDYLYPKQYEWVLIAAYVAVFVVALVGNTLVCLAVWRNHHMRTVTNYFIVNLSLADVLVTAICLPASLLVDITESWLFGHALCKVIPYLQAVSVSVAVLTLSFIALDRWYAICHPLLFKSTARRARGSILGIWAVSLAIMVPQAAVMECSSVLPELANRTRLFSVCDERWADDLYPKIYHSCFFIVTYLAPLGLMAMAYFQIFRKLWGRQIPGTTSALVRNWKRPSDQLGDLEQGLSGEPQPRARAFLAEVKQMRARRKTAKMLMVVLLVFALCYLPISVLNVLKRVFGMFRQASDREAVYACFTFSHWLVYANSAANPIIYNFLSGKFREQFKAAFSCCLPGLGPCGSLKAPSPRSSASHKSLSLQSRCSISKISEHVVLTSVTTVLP
CHO parental Ca – counter-screen: ATP calcium response change in parental CHO cells; inhibition, % at 5.6 µM; 330,000 compounds, 0.63% hits; parental CHO-K1, ATP-induced calcium, Fluo-8 fluorescence; AID 463079;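 active = inhibition above that plate's mean sample inhibition plus 3 SD, cut at about 26% in these data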;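 also: 0% = ATP-challenged DMSO wells and 100% = DMSO wells without ATP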
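Test system: untransfected parental CHO cell line; also added: ATP stimulus; dosing: 5.6 µM, single dose; signal: calcium-sensitive Fluo-8 fluorescence; measure: percent inhibition of ATP-evoked calcium rise, normalized to controls; benchmarks: low control ATP plus DMSO, high control DMSO only; replication: one well per compound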
GPR7 antag – antagonists of human GPR7 (neuropeptides B/W receptor 1); P48145; GPR7-expressing cells, fluorescence antagonist assay; inhibition, % at 4.4 µM; 290,000 compounds, 1.1% hits; AID 1861; in the data active = inhibition above about 16%, passing the limit was not always enough;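 also: cells stimulated with the agonist NPW; 0% = agonist with vehicle and 100% = vehicle without agonist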
OX1R antag-2 – antagonists of human orexin 1 receptor. O43613. CHO/OX1R cells, Fluo-8 calcium fluorescence, orexin A. inhibition, % at 5 µM. 330,000 compounds, 0.43% hits. AID 434989;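 active = inhibition above its plate's threshold, mean inhibition of all tested compounds on the plate plus 3 SD, cut at about 37% in these data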;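 also: 0% = orexin A challenge wells and 100% = SB-334867-A antagonist wells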
GalR3 antagonist – blocks the human galanin receptor 3. AID 651719. inhibition, % at 3 µM. HEK293 GalR3-CNG cAMP membrane potential fluorescence; galR3 body fused to GalR1 C-terminus. 360,000 compounds, 0.44% hits;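 active = inhibition above the screen-wide average plus 3 SD, cut at about 13% in these data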;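 also: forskolin and galanin both at EC90 stimulate the cells; cAMP rise reported by CNG channel membrane potential dye signal; 0% = forskolin plus galanin with DMSO and 100% = forskolin alone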
GalR3 conf – GalR3 (human) antagonism, confirmation; HEK293 GalR3 CNG cAMP biosensor, membrane potential fluorescence; galR3 fused to GalR1 carboxy tail; challenged with forskolin and galanin at EC90; inhibition, % at 3 µM; shares compounds with GalR3 antagonist; AID 652245; 1,600 compounds, 59% hits;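 active = inhibition above the primary screen's cutoff, the mean inhibition of all screened compounds plus 3 SD, cut at about 13% in these data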;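 also: 0% = forskolin plus galanin and 100% = forskolin alone with DMSO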
HEK-CNG parental – acts as nonspecific agonist in parental HEK-CNG cells; shares compounds with GalR3 antagonist; HEK293-CNG parental cells, cAMP membrane potential fluorescence; normalised: DMSO wells 0%, forskolin wells 100%; activation, % at 3 µM; 1,600 compounds, 10% hits; AID 652268; in the data active = activation above about 1.3%
Starred values were filed as active, the others as inactive; · = not tested or not shown.

SMILES	OX1R antag-1	CHO parental Ca	GPR7 antag	OX1R antag-2	GalR3 antagonist	GalR3 conf	HEK-CNG parental
COc1ccc(CN2C(=O)C(CC(=O)NCCc3ccccn3)CC(C(=O)N(C(C)C)C(C)C)=C2C)cc1 (configuration not stated)	·	·	·	·	0.6	·	·
CCc1nc2c(OCc3ccc(C(=O)N(C)C)cc3)cccn2c1N(C)C(=O)Nc1ccccc1OC	·	·	·	·	-8.9	·	·
COc1ccc(-c2cc(N)n(S(=O)(=O)c3c(F)c(F)c(F)c(F)c3F)n2)cc1OC	19.4	44.8*	9.2	23.6	53.9*	59.7*	1.0
O=S(=O)(Nc1ncccn1)c1ccc(NC(=S)NCCc2ccccc2)cc1	2.1	6.2	-19.6	-7.5	-4.6	·	·
CCN(CC)c1ccc(C2=NNC(=O)CC2C)cc1[N+](=O)[O-] (configuration not stated)	15.9	-25.0	-16.5	-19.7	52.0*	64.7*	-0.1
COc1ccc(NC(=O)CSc2ncccc2C(=O)OC(C)C)cc1OC	22.0	17.9	2.1	6.1	28.0*	12.9*	-0.3
C[C@H](CO)N1C[C@H](C)[C@@H](CN(C)C(=O)C2CC2)OCc2cn(nn2)CCCC1=O	·	·	·	·	-4.8	·	·
O=C(CSc1nccc(=O)[nH]1)Nc1cccc(S(=O)(=O)N2CCOCC2)c1	14.1	4.5	-9.7	0.6	30.6*	6.4	0.2
Nc1ncnc2c1ncn2[C@@H]1O[C@H](C(=O)N[C@H]2c3ccccc3C[C@H]2O)[C@@H](O)[C@H]1O	·	·	·	·	20.1*	31.4*	1.3*
O=C(NC1CCCC1)C1c2ccccc2OCC(=O)N1Cc1ccc2c(c1)OCO2 (configuration not stated)	·	·	·	·	-1.1	·	·
Cc1cnc(NC(=O)c2cc(-c3ccccc3)nn2-c2ccccc2)s1	·	·	·	·	-3.3	·	·
Cc1sc2ncnc(NCc3cccs3)c2c1C	28.3	36.1*	-11.4	2.7	54.7*	58.0*	0.0
COC(=O)c1ccc(C(C(=O)NCc2ccccc2)N(Cc2cccs2)C(=O)c2cnccn2)cc1 (configuration not stated)	1.5	-7.8	-4.4	-23.4	-3.0	·	·
Cc1ccc(S(=O)(=O)CCC(=O)Nc2cccc(S(=O)(=O)N3CCCCCC3)c2)cc1	9.7	-26.8	·	-8.0	-2.5	·	·
COCCNC(=O)CN(c1ccc(F)cc1)S(=O)(=O)c1ccc2c(c1)OCCO2	9.8	-0.7	-9.0	4.6	-7.0	·	·
O=C(/C=C/c1ccc([N+](=O)[O-])cc1)NCc1cccs1	55.5	-3.9	12.8	-1.7	-4.7	·	·
Cc1cc(C)c2cc(C=O)c(Cl)nc2c1	2.3	-6.7	6.6	-6.8	15.3*	39.7*	2.7*
Cc1ccc(C(=O)N2CCCC(CCC(=O)N3CCN(c4ccccn4)CC3)C2)cn1 (configuration not stated)	16.9	-17.3	-13.7	-29.1	12.7*	8.3	-0.2
CCOC(=O)c1[nH]c2ccc(OC)cc2c1NS(=O)(=O)c1ccc(Cl)s1	25.6	0.4	5.2	-11.8	103.3*	92.5*	-0.2
CC1(C)CC(=O)/C(=C(\O)CCCN2C(=O)c3ccccc3C2=O)C(=NCC(=O)O)C1	9.2	2.0	-11.4	8.9	14.7*	1.1	0.1
CC(C)CNc1ccc2c(c1)OC[C@H](C)NS2(=O)=O	·	·	·	·	-6.2	·	·
Nc1ncnc2c1ncn2[C@@H]1O[C@H](CO)C[C@H]1O	11.9	-2.3	·	-4.3	16.1*	30.2*	0.4
CCc1cccc(NC(=O)COC(=O)c2cc([N+](=O)[O-])ccc2N2CCOCC2)c1	31.2	-17.4	·	-19.2	-5.2	·	·
Oc1ccc(-c2n[nH]c(C(F)(F)F)c2-c2ccccc2)c(O)c1	20.9	56.6*	1.2	14.7	47.5*	89.4*	-1.8
CCC1CN(C(=O)N2CCC(C(=O)NCCc3ccccc3)CC2)c2ccccc2O1 (configuration not stated)	5.4	-24.7	17.9	-33.7	-1.8	·	·
SMILES	OX1R antag-1	CHO parental Ca	GPR7 antag	OX1R antag-2	GalR3 antagonist	GalR3 conf	HEK-CNG parental
CCCNC(=O)C12CCC(C)(c3nc4cc(C)c(C)cc4nc31)C2(C)C (configuration not stated)	20.5	-19.0	-9.3	-27.6	15.9*	4.4	0.0
CC(C)(C)CN1CCN(Cc2nc(-c3ccc(F)cc3)cs2)CC1CCO (configuration not stated)	13.5	-13.7	2.5	-28.8	100.9*	108.8*	0.0
COc1ccc(CNC(=O)c2sc(=O)n(Cc3ccc(-c4ccccc4)cc3)c2C)cc1OC	·	·	·	·	26.3*	16.0*	-0.6
CCN(CC)c1ccc(/C=N/NC(=S)NCc2ccccc2)c(O)c1	16.1	-36.3	-20.6	-113.3	12.7*	25.0*	-2.2
Cc1cccc(-c2nnc(N)s2)c1	10.4	-10.1	0.0	-8.7	12.8*	1.9	0.1
C[C@@H]1CN([C@H](C)CO)C(=O)c2cc(Br)cnc2O[C@H]1CN(C)C(=O)c1ccc(F)cc1	·	·	·	·	-4.7	·	·
Cc1ccc(S(=O)(=O)NCc2ccncc2)c(C)c1C	31.2	41.2*	15.0	3.3	85.9*	110.6*	-0.8
COc1ccc(C(C)c2cc3c(cc2OCC(=O)O)OCO3)cc1 (configuration not stated)	·	·	·	·	-5.6	·	·
O=C(Cn1nc(C(=O)O)c2ccccc2c1=O)Nc1cccc(S(=O)(=O)N2CCCCC2)c1	27.8	24.8	·	60.0*	13.0*	58.4*	-1.4
CC(C)Cc1ccc(CN2CCCC(NC(=O)c3ccnn3C)C2)cc1 (configuration not stated)	2.0	-7.2	-0.7	-18.4	32.0*	0.2	0.2
Cc1ccc2nc(-c3cccc(Cl)c3)c(Cc3ccccc3C(F)(F)F)n2c1	·	·	·	·	-5.4	·	·
Cc1cccc(-n2c(SCC(=O)N3CC(=O)Nc4ccccc43)nc3ccccc3c2=O)c1	31.7	-18.0	16.4	-4.4	14.7*	3.5	0.9
COc1ccccc1C(=O)Nc1nnc([C@H]2C[C@H](O)[C@@H](CO)O2)s1	·	·	·	·	24.6*	-1.9	0.3
Nc1nc(N)nc(-c2ccccc2O)n1	30.1	-14.5	0.7	-6.6	-3.8	·	·
COCCCN1C(=O)c2ccc(C(=O)OCC(=O)N(C)c3ccccc3)cc2C1=O	29.6	-2.9	-18.0	-29.1	·	-0.6	-0.1
CC(C)CCOc1cccc(OCC(=O)Nc2ccncc2)c1	43.7	59.0*	20.7	54.6*	91.5*	109.6*	-1.0
CCCOc1ccc(Br)cc1CSC(=N)N	12.5	14.1	54.5*	0.2	49.8*	94.8*	5.8*
CC(=O)c1c(C)[nH]c(C(=O)OCCCCN2C(=O)c3ccccc3C2=O)c1C	45.0*	74.7*	10.1	62.5*	19.6*	59.6*	-0.4
CCN(CC(=O)Nc1ccc(NC(C)=O)cc1)CC(=O)Nc1ccccc1C(=O)c1ccccc1	0.9	-15.8	0.3	-13.3	16.7*	4.2	0.4

High-throughput results: PubChem BioAssay, The Scripps Research Institute Molecular Screening Center
